CXCR6 inh: inhibitors of human CXCR6 receptor; O00574; CHO-K1 PathHunter CXCR6 beta-arrestin, luminescence; inhibition, % at 20 µM; actives 0.36% (n = 360,000); AID 602244; in the data active = inhibition above about 34%, passing the limit was not always enough;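 note: antagonist mode with CXCL16 agonist at 10 nM final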
CCR6 antag: antagonists of human CCR6 receptor. inhibition, % at 20 µM. actives 0.49% (n = 340,000). CHO-K1 CCR6 PathHunter beta-arrestin, luminescence, CCL20-stimulated. P51684;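 active = compounds whose inhibition of the agonist-driven luminescence signal at 20 µM reaches about 50%, limit read from the data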;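 note: cells stimulated with CCL20 at 14 nM final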
Target sequence (P51684 whole entry, looked up): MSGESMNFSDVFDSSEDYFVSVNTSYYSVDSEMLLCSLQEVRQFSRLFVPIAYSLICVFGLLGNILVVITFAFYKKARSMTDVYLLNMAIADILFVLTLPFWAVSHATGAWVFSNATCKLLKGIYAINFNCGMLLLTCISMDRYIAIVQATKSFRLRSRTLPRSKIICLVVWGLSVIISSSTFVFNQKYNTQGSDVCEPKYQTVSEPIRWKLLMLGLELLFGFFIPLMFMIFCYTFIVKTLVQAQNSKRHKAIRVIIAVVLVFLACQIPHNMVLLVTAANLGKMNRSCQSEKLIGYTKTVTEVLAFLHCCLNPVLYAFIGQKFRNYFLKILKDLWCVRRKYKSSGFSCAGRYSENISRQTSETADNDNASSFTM
APJ antagonist: antagonists of human APJ apelin receptor; inhibition, % at 20 µM; actives 0.32% (n = 330,000); P35414; CHO-K1 APJ beta-arrestin complementation, luminescence;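 active = inhibition above about 40% at 20 µM, limit read from the data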;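 note: cells challenged with 10 nM apelin-13 agonist together with compound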
APJ ag: agonists of human APJ apelin receptor; P35414; CHO-K1 APJ PathHunter beta-arrestin, luminescence; 0% DMSO wells, 100% apelin; activation, % at 20 µM; actives 0.11% (n = 330,000);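 active = activation more than six SD over the plate average, tested at 20 µM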
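Test system: CHO-K1 APJ beta-arrestin complementation cell line. Amount: cell density 1000 per well. Controls: DMSO negative, 10 nM Apelin-13 positive. Signal: luminescent beta-gal fragment complementation, chemiluminescent substrate. Read-out basis: agonist-driven arrestin binding to APJ. Timing: compound stimulation 90 min at 25 °C, detection 60 min.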
EBI2 antag: EBI2 (human) antagonism | P32249 | EBI2 beta-arrestin recruitment, luminescence, 7a,25-OHC stimulated | inhibition, % at 5 µM | actives 0.81% (n = 360,000); in the data active = inhibition above about 38%;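 note: enzyme fragment complementation signal reports receptor beta-arrestin coupling in cells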
EBI2 conf: EBI2 (human) antagonism, single concentration confirmation. shares compounds with EBI2 antag. EBI2 beta-arrestin luminescence, 7a,25-OHC antagonism. inhibition, % at 5 µM. actives 29% (n = 2,400). AID 651997;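 active = inhibition of at least 50%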
EBI2 agonist: activates EBI2, counter-screen for EBI2 antagonists | 2,400 tested, under 10 active | shares compounds with EBI2 antag | activation, % at 5 µM | EBI2-expressing cells, agonist mode, luminescence, 60 min; 0% vehicle, 100% 7α,25-dihydroxycholesterol control;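 active = activation of at least 50%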
bGal counter: beta-galactosidase inhibition counter-screen. AID 652176. shares compounds with EBI2 antag. inhibition, % at 5 µM. purified beta-galactosidase, luminescent Galacton Star, 15 min. actives 1% (n = 2,400);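 active = replicate-average signal at least 3 plate SD below neutral wells, shown as high inhibition, flagging enzyme-inhibiting false positives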;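 note: higher means stronger loss of beta-gal luminescence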
Hits are given with their value; . = inactive; / = no result given. In the library only some 1.5% were active in any assay of this set; here they are far more common.

SMILES	CXCR6 inh	CCR6 antag	APJ antagonist	APJ ag	EBI2 antag	EBI2 conf	EBI2 agonist	bGal counter
CC(=O)N1CCOc2ccc(S(=O)(=O)N3CCC(C(=O)NCc4ccccc4)CC3)cc21	.	.	.	.	64.6	.	.	.
COCCNc1nc(NCC2CCCCC2)c2sc(-c3ccccc3)cc2n1	.	/	/	/	.	/	/	/
COc1ccc2c(c1)oc1c(SCc3nc4ccccc4[nH]3)nc(C)nc12	.	.	.	.	77.7	50.8	.	.
COc1ccc(/C=C/C(=O)Nc2ccc(-n3nncc3-c3ccccc3)cc2)cc1OC	.	.	.	.	61.3	.	.	.
COC(=O)[C@@]1(Cc2ccc(F)cc2)[C@H]2c3cc(C(=O)N4CCCC4)n(CCc4c[nH]c5ccccc45)c3C[C@H]2CN1C(=O)c1ccccc1	.	/	/	/	53	.	.	.
CCOC(=O)/C(C#N)=C\c1ccc(OC)c(OC)c1	.	.	.	.	.	/	/	/
O=C(Cn1cc(C(F)(F)F)ccc1=O)N1CCc2ccccc21	.	.	.	.	.	/	/	/
C/C=C(/C)C(=O)OC1CC(C)(C)C[C@H]2C3=CC[C@@H]4[C@@]5(C)CCC(O[C@@H]6O[C@@H](C(=O)O)[C@@H](O)C(O[C@@H]7OC[C@H](O)[C@@H](O)[C@@H]7O[C@@H]7OC(CO)C(O)[C@@H](O)[C@@H]7O)C6O[C@@H]6OC(CO)C(O)C(O)C6O)[C@@](C)(CO)[C@@H]5CC[C@]4(C)[C@]3(C)CC(O)[C@@]12CO (some centres not stated)	.	.	.	.	.	/	/	/
C=CCN(CC=C)Cc1cc(=O)oc2cc(C)c(C)cc12	.	/	/	/	.	/	/	/
O=C(c1cc2ccccc2o1)N1CCN(c2cccc(Cl)c2)CC1	.	.	.	.	54.3	57.7	.	.
N#Cc1ccc(NCC(=O)N2CCN(S(=O)(=O)c3ccccc3)CC2)cc1	.	.	.	.	.	/	/	/
COc1ccccc1N1CCN(C(=O)c2cc(-c3ccc(F)cc3)on2)CC1	.	.	.	.	57	.	.	.
O=c1ccc2c(-c3ccccc3)c3ccc(O)cc3oc-2c1	.	.	.	.	.	/	/	/
CN(Cc1ccccc1)C(=O)c1cc2cc(F)ccc2[nH]1	.	.	.	.	54.6	58.2	.	.
COc1ccc(N2CCN(C(=O)COc3ccc4ccccc4c3)CC2)cc1	.	.	.	.	85	.	.	.
CCOc1ccc(NC(=S)Nc2cccc3ccccc23)cc1	.	.	.	.	56	.	.	.
CN(C)C(=O)c1cc(C(=O)c2ccccc2Br)c[nH]1	.	.	.	.	.	/	/	/
Cc1ccc(NC(=O)CCNS(=O)(=O)c2ccc3c(c2)CCC(=O)N3)cc1	.	.	.	.	.	/	/	/
CS(=O)(=O)N(CC(=O)Nc1ccccc1C(=O)N1CCOCC1)c1cccc(F)c1	.	.	.	.	.	/	/	/
Cc1ccc(NC(=S)N2CCC(c3ccc(C)cc3)C2)cc1 (configuration not stated)	.	.	.	.	.	/	/	/
Cn1cccc1Cc1nnc(SCC(=O)N2CCc3ccccc32)n1CCc1ccccc1	.	.	.	.	68	.	.	.
CCOC(=O)c1c(-c2ccc(C)cc2)csc1NC1=NS(=O)(=O)c2ccccc21	.	.	.	.	.	/	/	/
COc1cc2ccccc2cc1C(=O)Nc1ccc(C)cc1	.	.	.	.	.	/	/	/
CCOC(=O)c1c(NC(N)=O)sc(C)c1C	.	.	.	.	.	/	/	/
O=C(COc1ccc(Cl)cc1)NCCSCc1cccc(Cl)c1	.	.	.	.	66.5	.	.	.
SMILES	CXCR6 inh	CCR6 antag	APJ antagonist	APJ ag	EBI2 antag	EBI2 conf	EBI2 agonist	bGal counter
COc1ccc(NC(=O)C2CCC(CNS(=O)(=O)c3cccs3)CC2)cc1OC (configuration not stated)	.	.	.	.	.	/	/	/
Cc1ccc(Oc2ccc(Oc3ccc(C)cc3)nn2)cc1	.	.	.	.	92	89	.	.
O=C(COC(=O)/C=C/c1cccs1)NC(c1ccccc1)c1ccccc1	.	.	.	.	62	.	.	.
O=C(Nc1ccc2c(c1)OCO2)N1CCN(c2ccccc2Cl)CC1	.	.	.	.	50	.	.	.
O=C(c1ccc(Br)s1)N1CCCC1	.	.	.	.	.	/	/	/
COc1ccccc1C(CNC(=O)c1cccc(S(=O)(=O)Nc2ccc(C)cc2)c1)N1CCCC1 (configuration not stated)	.	.	.	.	.	/	/	/
CCOc1ccc(C(=O)/C=C/c2ccc(SC)cc2)cc1	.	.	.	.	60.8	50.4	.	.
O=C(c1cc2ccccc2o1)N1CCN(c2ccccn2)CC1	.	.	.	.	50.7	.	.	.
Cc1cc(OCC(=O)N(C)C2CCCCC2)ccc1Cl	.	.	.	.	73.6	.	.	.
O=C(/C=C1\OCc2cc(OCc3ccccc3)ccc21)OCc1ccccc1	/	/	/	/	46	.	.	.
CCN1C(=O)c2ccc(C(=O)Nc3ccc4c(c3)OCO4)cc2C1=O	.	.	.	.	49	.	.	.
Cc1ccc(C(=O)NC(=S)NNC(=O)c2ccccc2)cc1	.	.	.	.	.	/	/	/
CC1Cn2c(nc3sc4c(c3c2=O)CC(C)(C)OC4)N1CCO (configuration not stated)	.	.	.	.	.	/	/	/
S=C1NC[C@H](c2ccccc2)N1CCCCC1CCCCC1	.	.	.	.	46	.	.	.
Cc1cccc2c1NC(=O)C21N2CCCC2C(C(=O)c2ccc3ccccc3c2)C12C(=O)Nc1ccccc12 (configuration not stated)	/	.	.	.	/	/	/	/
O=C(O)c1cccc(NC(=O)c2ccc3c(c2)C(=O)N(CC2CCCO2)C3=O)c1 (configuration not stated)	.	.	.	.	.	/	/	/
O=C(NN=Cc1c[nH]c2ccccc12)NN=Cc1c[nH]c2ccccc12	.	/	/	/	74.2	62.0	.	.
O=C(COc1ccc(Br)cc1)N/N=C1/SCC(=O)N1Cc1ccccc1	.	.	.	.	48.8	.	.	.
CC(C)c1ccc(/C=N/NC(=O)CCNC(=O)c2ccccc2)cc1	.	.	.	.	.	/	/	/
CO/N=C/c1ccc(Oc2ccc(C)cc2)nc1	.	.	.	.	87.4	73.2	.	.
COc1cccc(C(O)c2nc(-c3cccc(CO)c3)cs2)c1 (configuration not stated)	.	/	/	/	.	/	/	/
O=S(=O)(c1ccc2nc(-c3ccccc3)[nH]c2c1)N1CCN(c2cccc(Cl)c2)CC1	.	.	.	.	.	/	/	/
CN1C(=O)C(O)(CC(=O)c2ccccn2)c2cc(Br)ccc21 (configuration not stated)	.	.	.	.	36.0	.	.	.
COC(=O)[C@@H]1CCCN1C(=O)CCc1nnc(CCC2CCCCC2)o1	.	.	.	.	.	/	/	/
Clc1cccc(-c2nnc(SC/C=C/c3ccccc3)n2Cc2ccco2)c1	.	.	.	.	44.8	.	.	.

Assay outcomes as filed in PubChem.
